How the values were obtained:
Blood = experiment: Inhibition of LPS-induced TNFalpha release in human whole blood after 24 hrs by ELISA; type: functional, tissue-based
[1] = Metabolic stability in rat liver microsomes assessed as compound turnover at 5 uM after 30 mins in presence of NADPH; type: ADME, Microsome; settings: read-out: Drug metabolism
In short: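 5 µM test compound incubated with rat or human hepatic microsomes (1 mg/mL) plus NADPH for 30 min at 37 °C; result given as % turnover.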

[2] = Metabolic stability in human liver microsomes assessed as compound turnover at 5 uM after 30 mins in presence of NADPH; type: ADME, Microsome; settings: read-out: Drug metabolism
Liver microsomes [3] = experiment: Metabolic stability in human liver microsomes assessed as compound turnover at 5 uM after 30 mins in absence of NADPH; type: ADME, Microsome; settings: 0.5 h
[4] = Apparent passive permeability from apical to basolateral side of the human Caco2 cells at 12.5 uM; type: ADME, cell-based; settings: Caco-2
In short: (§1)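 Passive permeability across Caco-2 monolayer measured with 12.5 µM test compound in both directions (apical-to-basal and basal-to-apical); Papp reported in 10^-6 cm/s.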

[5] = Apparent passive permeability from basolateral to apical side of the human Caco2 cells at 12.5 uM; type: ADME, cell-based; settings: Caco-2; in short: as §1
CHO [6] = experiment: Cytotoxicity against CHO cells; type: cell-based; settings: Cricetulus griseus
[7] = Half life in rat at 1 mg/kg, iv; type: ADME, organism-based; design: dose 1 mg/kg, route intravenous; settings: in vivo
[8] = Cmax in rat at 1 mg/kg, iv; type: ADME, organism-based; design: dose 1 mg/kg, route intravenous; settings: in vivo
[9] = Clearance in rat at 1 mg/kg, iv; type: ADME, organism-based; design: dose 1 mg/kg, route intravenous; settings: in vivo
[10] = AUC (0 to infinity) in rat at 1 mg/kg, iv; type: ADME, organism-based; design: time infinity, dose 1 mg/kg, route intravenous; settings: plasma
[11] = Volume of distribution at steady state in rat at 1 mg/kg, iv; type: ADME, organism-based; design: dose 1 mg/kg, route intravenous; settings: in vivo, read-out: Vdss
[12] = Mean residence time in rat at 1 mg/kg, iv; type: ADME, organism-based; design: dose 1 mg/kg, route intravenous; settings: in vivo
[13] = Cmax in rat at 10 mg/kg, po; type: ADME, organism-based; design: dose 10 mg/kg, route oral; settings: in vivo
[14] = AUC (0 to infinity) in rat at 10 mg/kg, po; type: ADME, organism-based; design: time infinity, dose 10 mg/kg, route oral; settings: plasma
[15] = Oral bioavailability in rat at 10 mg/kg; type: ADME, organism-based; settings: in vivo
[16] = biological target: T1, Mitogen-activated protein kinase 14 (Homo sapiens, UniProt Q16539)
T1 sequence (Q16539 whole entry): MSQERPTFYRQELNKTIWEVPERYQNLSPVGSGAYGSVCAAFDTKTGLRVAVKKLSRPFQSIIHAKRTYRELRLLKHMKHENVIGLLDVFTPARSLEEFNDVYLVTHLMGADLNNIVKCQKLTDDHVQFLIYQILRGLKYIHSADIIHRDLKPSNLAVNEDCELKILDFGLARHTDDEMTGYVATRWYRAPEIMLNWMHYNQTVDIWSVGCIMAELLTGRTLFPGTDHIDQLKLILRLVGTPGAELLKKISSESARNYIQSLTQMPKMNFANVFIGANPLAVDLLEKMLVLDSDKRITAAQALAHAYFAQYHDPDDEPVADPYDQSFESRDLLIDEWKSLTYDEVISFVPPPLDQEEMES

[17] = biological target: T1, Mitogen-activated protein kinase 14; experiment: Inhibition of human p38alpha using biotinylated ATF2 as substrate at 60 uM preincubated for 1 hr measured after 1 hr by FRET assay
Liver microsomes [18] = experiment: Metabolic stability in human liver microsomes in absence of NADPH; type: ADME, Microsome
Liver microsomes [19] = experiment: Metabolic stability in rat liver microsomes in absence of NADPH; type: ADME, Microsome
Cytochrome P450 3A4 = Cytochrome P450 3A4 (Homo sapiens, UniProt P08684); experiment: Inhibition of human CYP3A4; type: ADME
Chain of Cytochrome P450 3A4 (P08684 whole entry): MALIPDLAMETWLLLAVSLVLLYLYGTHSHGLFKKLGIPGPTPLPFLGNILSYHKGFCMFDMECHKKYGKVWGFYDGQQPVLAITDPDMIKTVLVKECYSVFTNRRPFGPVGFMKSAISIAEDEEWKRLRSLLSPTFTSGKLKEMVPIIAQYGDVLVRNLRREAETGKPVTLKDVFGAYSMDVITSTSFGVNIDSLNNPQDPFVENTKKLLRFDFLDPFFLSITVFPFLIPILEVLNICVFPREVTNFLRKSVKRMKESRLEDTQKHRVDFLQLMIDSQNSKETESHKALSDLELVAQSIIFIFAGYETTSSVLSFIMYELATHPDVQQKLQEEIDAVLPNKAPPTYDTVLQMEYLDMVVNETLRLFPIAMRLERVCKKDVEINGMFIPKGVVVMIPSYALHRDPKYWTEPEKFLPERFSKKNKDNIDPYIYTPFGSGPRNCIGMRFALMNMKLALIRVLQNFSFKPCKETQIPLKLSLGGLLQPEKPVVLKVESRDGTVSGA

Cytochrome P450 2C9 = Cytochrome P450 2C9 (Homo sapiens, UniProt P11712); experiment: Inhibition of human CYP2C9; type: ADME
Chain of Cytochrome P450 2C9 (P11712 whole entry): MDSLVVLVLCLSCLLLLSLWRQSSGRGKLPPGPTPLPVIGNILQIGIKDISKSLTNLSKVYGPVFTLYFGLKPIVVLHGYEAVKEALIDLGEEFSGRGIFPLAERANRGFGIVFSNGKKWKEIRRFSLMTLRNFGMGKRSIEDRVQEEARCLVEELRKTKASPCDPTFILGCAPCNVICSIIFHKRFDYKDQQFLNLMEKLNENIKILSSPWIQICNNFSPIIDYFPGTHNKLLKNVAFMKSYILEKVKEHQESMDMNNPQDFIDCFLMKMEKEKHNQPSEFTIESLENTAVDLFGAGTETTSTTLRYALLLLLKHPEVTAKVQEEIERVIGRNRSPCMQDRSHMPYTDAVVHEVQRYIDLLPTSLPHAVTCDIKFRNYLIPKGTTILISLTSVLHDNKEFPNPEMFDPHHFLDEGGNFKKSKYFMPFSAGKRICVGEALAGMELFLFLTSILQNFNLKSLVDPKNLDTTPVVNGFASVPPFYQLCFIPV

Cytochrome P450 2C19 = Cytochrome P450 2C19 (Homo sapiens, UniProt P33261); experiment: Inhibition of human CYP2C19; type: ADME
Chain of Cytochrome P450 2C19 (P33261 whole entry): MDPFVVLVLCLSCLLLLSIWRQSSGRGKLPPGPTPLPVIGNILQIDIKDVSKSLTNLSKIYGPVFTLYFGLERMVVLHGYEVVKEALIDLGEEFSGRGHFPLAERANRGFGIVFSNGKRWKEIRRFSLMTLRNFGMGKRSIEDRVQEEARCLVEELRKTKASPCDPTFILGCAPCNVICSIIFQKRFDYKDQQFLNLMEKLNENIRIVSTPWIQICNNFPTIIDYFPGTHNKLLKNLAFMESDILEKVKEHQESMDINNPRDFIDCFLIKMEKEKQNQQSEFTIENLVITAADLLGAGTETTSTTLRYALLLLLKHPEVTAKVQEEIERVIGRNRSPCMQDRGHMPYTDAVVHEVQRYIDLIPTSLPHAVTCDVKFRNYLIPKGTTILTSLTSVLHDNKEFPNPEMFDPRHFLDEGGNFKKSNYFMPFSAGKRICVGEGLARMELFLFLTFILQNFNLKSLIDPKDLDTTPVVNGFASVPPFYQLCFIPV

Cytochrome P450 2D6 = Cytochrome P450 2D6 (Homo sapiens, UniProt P10635); experiment: Inhibition of human CYP2D6; type: ADME
Chain of Cytochrome P450 2D6 (P10635 whole entry): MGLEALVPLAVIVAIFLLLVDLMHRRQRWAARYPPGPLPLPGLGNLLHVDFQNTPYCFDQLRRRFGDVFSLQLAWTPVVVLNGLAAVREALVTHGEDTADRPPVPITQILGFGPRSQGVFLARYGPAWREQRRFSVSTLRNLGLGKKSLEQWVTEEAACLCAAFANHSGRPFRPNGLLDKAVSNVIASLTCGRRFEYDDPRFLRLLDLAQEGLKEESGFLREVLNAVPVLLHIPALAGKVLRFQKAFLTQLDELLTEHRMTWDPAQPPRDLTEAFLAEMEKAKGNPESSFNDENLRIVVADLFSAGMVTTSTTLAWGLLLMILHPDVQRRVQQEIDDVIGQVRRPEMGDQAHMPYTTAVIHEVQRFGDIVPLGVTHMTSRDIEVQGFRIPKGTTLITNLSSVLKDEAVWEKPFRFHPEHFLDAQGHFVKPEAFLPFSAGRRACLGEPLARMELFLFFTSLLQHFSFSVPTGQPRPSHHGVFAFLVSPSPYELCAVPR

CHO [20] = experiment: Cytotoxicity against CHO cells at 200 uM; type: cell-based, Cricetulus griseus; settings: chinese hamster
Rattus norvegicus = experiment: Antiinflammatory activity in rat assessed as inhibition of LPS-induced TNFalpha production plasma administered orally 1 hr prior to LPS challenge measured after 1.5 hrs by ELISA; type: functional
hERG = hERG (Homo sapiens, UniProt Q12809); experiment: Inhibition of human ERG expressed in HEK293 cells at 10 uM; type: cell-based; settings: HEK293 cells that express hERG
Chain of hERG (Q12809 whole entry): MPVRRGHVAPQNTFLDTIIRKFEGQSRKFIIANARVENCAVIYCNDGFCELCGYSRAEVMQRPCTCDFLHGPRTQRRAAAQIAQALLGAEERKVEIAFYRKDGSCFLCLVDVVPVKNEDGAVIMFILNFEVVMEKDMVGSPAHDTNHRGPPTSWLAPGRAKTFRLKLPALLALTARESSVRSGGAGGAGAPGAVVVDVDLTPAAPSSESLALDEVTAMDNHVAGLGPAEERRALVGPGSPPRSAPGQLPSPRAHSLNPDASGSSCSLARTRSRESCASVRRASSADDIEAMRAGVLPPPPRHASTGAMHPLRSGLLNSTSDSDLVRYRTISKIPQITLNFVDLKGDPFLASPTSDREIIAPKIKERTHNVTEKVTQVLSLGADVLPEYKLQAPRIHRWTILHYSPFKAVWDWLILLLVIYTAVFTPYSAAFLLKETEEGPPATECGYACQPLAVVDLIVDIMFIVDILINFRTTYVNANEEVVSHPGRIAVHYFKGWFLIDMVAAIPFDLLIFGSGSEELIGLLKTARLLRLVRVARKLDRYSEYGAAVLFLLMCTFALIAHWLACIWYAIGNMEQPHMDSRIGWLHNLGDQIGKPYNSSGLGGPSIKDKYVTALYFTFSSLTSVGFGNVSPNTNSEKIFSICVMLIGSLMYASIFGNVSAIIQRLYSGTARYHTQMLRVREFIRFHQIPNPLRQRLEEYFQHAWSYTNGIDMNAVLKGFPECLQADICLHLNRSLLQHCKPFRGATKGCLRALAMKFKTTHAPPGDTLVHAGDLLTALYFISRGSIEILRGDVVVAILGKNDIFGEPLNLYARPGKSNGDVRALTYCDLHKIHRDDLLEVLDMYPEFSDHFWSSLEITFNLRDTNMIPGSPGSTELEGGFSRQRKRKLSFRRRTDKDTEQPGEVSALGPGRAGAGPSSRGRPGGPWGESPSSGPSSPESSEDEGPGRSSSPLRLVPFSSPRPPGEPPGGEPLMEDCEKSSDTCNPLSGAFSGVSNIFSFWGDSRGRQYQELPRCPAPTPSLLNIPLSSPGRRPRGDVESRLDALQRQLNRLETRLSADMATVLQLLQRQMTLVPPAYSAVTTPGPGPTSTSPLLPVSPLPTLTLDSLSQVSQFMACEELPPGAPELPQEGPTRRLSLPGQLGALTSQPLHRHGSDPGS

[21] = biological target: T2, 5-hydroxytryptamine receptor 1B (Homo sapiens, UniProt P28222); experiment: Inhibition of 5-HT1B
T2 sequence (P28222 whole entry): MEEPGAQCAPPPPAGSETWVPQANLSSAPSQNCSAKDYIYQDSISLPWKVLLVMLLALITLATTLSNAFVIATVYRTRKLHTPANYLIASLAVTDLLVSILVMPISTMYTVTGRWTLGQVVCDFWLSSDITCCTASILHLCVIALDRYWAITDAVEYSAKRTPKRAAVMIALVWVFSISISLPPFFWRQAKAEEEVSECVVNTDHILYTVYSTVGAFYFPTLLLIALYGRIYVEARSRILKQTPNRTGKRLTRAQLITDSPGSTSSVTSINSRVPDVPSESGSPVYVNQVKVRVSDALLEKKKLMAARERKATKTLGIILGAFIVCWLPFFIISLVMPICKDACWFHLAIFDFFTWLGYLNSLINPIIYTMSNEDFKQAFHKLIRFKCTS

[22] = biological target: T3, RAF proto-oncogene serine/threonine-protein kinase (Homo sapiens, UniProt P04049); experiment: Inhibition of cRaf
T3 sequence (P04049 whole entry): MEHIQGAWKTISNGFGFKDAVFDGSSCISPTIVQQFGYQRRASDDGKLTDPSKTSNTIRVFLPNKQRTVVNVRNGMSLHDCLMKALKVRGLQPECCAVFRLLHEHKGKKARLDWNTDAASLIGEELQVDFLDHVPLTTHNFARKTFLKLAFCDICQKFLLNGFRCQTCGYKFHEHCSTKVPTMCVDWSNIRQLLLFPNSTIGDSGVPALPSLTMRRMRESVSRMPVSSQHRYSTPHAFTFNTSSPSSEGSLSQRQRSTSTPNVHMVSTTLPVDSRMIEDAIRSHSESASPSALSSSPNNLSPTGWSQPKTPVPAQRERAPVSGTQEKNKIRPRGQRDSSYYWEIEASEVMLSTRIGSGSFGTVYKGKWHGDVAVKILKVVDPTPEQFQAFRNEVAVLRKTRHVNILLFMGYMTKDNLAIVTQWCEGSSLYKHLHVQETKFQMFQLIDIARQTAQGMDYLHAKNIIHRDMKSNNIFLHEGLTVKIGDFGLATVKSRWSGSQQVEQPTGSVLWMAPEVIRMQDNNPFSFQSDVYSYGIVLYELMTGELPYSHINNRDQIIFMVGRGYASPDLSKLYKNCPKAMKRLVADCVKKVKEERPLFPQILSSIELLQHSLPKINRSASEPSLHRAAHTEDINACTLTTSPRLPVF

[23] = biological target: T4, High affinity nerve growth factor receptor (Homo sapiens, UniProt P04629); experiment: Inhibition of human TrkA
Cytochrome P450 1A2 = biological target: T5, Cytochrome P450 1A2 (Homo sapiens, UniProt P05177); experiment: Inhibition of human CYP1A2; type: ADME
T5 sequence (P05177 whole entry): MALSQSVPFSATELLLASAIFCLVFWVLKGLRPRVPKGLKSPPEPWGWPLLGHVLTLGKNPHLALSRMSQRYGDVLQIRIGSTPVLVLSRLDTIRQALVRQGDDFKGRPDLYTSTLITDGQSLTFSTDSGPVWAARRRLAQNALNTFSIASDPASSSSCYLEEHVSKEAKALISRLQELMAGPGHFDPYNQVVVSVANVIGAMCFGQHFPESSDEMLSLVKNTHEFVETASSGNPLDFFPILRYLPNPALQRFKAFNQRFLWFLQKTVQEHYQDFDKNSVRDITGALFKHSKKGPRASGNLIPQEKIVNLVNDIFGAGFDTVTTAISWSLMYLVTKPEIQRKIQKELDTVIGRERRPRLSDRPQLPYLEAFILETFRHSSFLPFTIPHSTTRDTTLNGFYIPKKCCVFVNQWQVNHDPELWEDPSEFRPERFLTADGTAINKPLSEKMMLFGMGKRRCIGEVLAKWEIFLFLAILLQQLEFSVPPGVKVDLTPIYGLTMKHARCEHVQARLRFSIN

[24] = biological target: T2, 5-hydroxytryptamine receptor 1B; settings: 10 uM
[25] = biological target: T3, RAF proto-oncogene serine/threonine-protein kinase; settings: 10 uM
[26] = biological target: T4, High affinity nerve growth factor receptor; settings: 10 uM
CHO [27] = experiment: Cytotoxicity against CHO cells at 100 uM; type: cell-based, Cricetulus griseus; settings: chinese hamster

Structure (SMILES)	Stability (Liver microsomes [18])	Stability (Liver microsomes [19])	IC50 (Blood) [nM]	metabolised at 0.5 h, 5 µM [1] [%]	metabolised at 0.5 h, 5 µM [2] [%]	Stability (Liver microsomes [3])	Papp A→B at 12.5 µM [4] [×10⁻⁶ cm/s]	Papp B→A at 12.5 µM [5] [×10⁻⁶ cm/s]	half-life [7] [h]	Cmax [8] [ng/mL]	clearance [9] [mL/min/kg]	AUC(0-inf) [10] [ng·h/mL]	Vd [11] [L/kg]	MRT [12] [h]	Cmax [13] [ng/mL]	AUC(0-inf) [14] [ng·h/mL]	bioavailability [15] [%]	IC50 [16] [nM]	other results
Cc1nnc(-c2ccc(C)c(-c3ccc4c(c3)NC(=O)C43CCN(S(C)(=O)=O)CC3)c2)[nH]1			50	< 5	6	Stable	2	45	3.8	1300	17.2	1030	1.75	1.8	632	1370	13		IC50 (CHO [6]): 100000 nM
O=C1Nc2cc(-c3cccc4c(NC5CC5)noc34)ccc2C12CCCC2			1260															38	
Cc1ccc2c(N)n[nH]c2c1-c1ccc2c(c1)NC(=O)C21CCOCC1																			inhibition [17]: 60%
Cc1ccc2c(NC3CC3)noc2c1-c1ccc2c(c1)NC(=O)C2(C)C			50																
Cc1nnc(-c2ccc(C)c(-c3ccc4c(c3)NC(=O)C43CCC(F)(F)CC3)c2)[nH]1			98	5	< 5	Stable													IC50 (CHO [6]): 20000 nM
Cc1nnc(-c2ccc(C)c(-c3ccc4c(c3)NC(=O)C43CCCC3)c2)[nH]1	Stable	Stable	127	15	13	Stable												7.4	Activity (CHO [27]): 53%
Cc1ccc2c(N)noc2c1-c1ccc2c(c1)NC(=O)C21CCOCC1			145	9	3	Stable	28	16	1.9	752	13.8	1230	2	2.5	141	961	8	5	Activity (CHO [20]): 16%
Cc1ccc2c(N)noc2c1-c1ccc2c(c1)NC(=O)C21CCC(F)(F)CC1			137															1.2	
Cc1ccc2c(NC3CC3)noc2c1-c1ccc2c(c1)NC(=O)C21CCOCC1			8.4	18	26	Stable	26	16	2.9	1480	3.2	5270	0.8	4.6	479	3370	6	0.16	IC50 (CHO [6]): 49000 nM

More lines, main results first:

Stability (Liver microsomes [18])	Stability (Liver microsomes [19])	Structure (SMILES)	IC50 (Blood) [nM]	metabolised at 0.5 h, 5 µM [1] [%]	metabolised at 0.5 h, 5 µM [2] [%]	Stability (Liver microsomes [3])	Papp A→B at 12.5 µM [4] [×10⁻⁶ cm/s]	Papp B→A at 12.5 µM [5] [×10⁻⁶ cm/s]	half-life [7] [h]	Cmax [8] [ng/mL]	clearance [9] [mL/min/kg]	AUC(0-inf) [10] [ng·h/mL]	Vd [11] [L/kg]	MRT [12] [h]	Cmax [13] [ng/mL]	AUC(0-inf) [14] [ng·h/mL]	bioavailability [15] [%]	IC50 [16] [nM]	other results
Stable	Stable	Cc1nc(-c2ccc(C)c(-c3ccc4c(c3)NC(=O)C43CCCC3)c2)no1																583	
Stable	Stable	Cc1nnc(-c2ccc(C)c(-c3ccc4c(c3)NC(=O)C43CCOCC3)c2)[nH]1	93	23	< 5	Stable	18	27	3.1	1720	4.2	4060	1	4	1100	11700	29	7.6	IC50 (Cytochrome P450 3A4): > 25000 nM; IC50 (Cytochrome P450 2C9): > 25000 nM; IC50 (Cytochrome P450 2C19): > 25000 nM; IC50 (Cytochrome P450 2D6): > 25000 nM; Activity (CHO [20]): 48%; inhibition (Rattus norvegicus): Dose-dependent effect; ED50 (Rattus norvegicus; po): 0.69 mg/kg; inhibition at 10 µM (hERG): 49%; IC50 [21]: 10000 nM; IC50 [22]: 1600 nM; IC50 [23]: 7700 nM; IC50 (Cytochrome P450 1A2): > 25000 nM; inhibition [24]: > 50%; inhibition [25]: > 50%; inhibition [26]: > 50%
Stable	Stable	Cc1noc(-c2ccc(C)c(-c3ccc4c(c3)NC(=O)C43CCCC3)c2)n1																741	

— ChEMBL document CHEMBL1909512, “Indolin-2-one p38α inhibitors III: bioisosteric amide replacement” (Bioorg Med Chem Lett, 2011)
